Laboratory results as given in ChEMBL document CHEMBL1134779, “Synthesis and characterization of the antitumor activities of analogues of meridine, a marine pyridoacridine alkaloid” (J Med Chem, 2001).

Experiments:
U373 MG = assay: In vitro inhibition of U-373 MG (human glioblastoma) cell growth.; format: functional, cell-based, U-373MG ATCC
In short: (§1)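 Human cancer lines from ATCC, grown at 37 °C in sealed dishes in Eagle's MEM with 5% FCS. Cells were seeded at 40000 cells/mL and plated for 24 h before drug exposure. Six concentrations from 10^-5 to 10^-10 M were tested. Growth was read by MTT reduction to formazan at 570 nm (reference 630 nm), in sextuplicate. IC50 is the concentration giving 50% growth reduction versus control.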

U-87 MG = assay: In vitro inhibition of U-87 MG (human glioblastoma) cell growth.; format: functional, cell-based, U-87MG ATCC; in short: as §1
A549 = assay: In vitro inhibition of A549 (human lung cancer) cell growth.; format: functional, cell-based; in short: as §1
J82 = assay: In vitro inhibition of J82 (human bladder cancer) cell growth.; format: functional, cell-based; in short: as §1
A-427 = assay: In vitro inhibition of A-427 (human lung cancer) cell growth.; format: functional, cell-based; in short: as §1
HCT-15 = assay: In vitro inhibition of HCT-15 (human colon cancer) cell growth.; format: functional, cell-based; in short: as §1
T47D [1] = assay: In vitro inhibition of T-47D (human breast cancer) cell growth.; format: functional, cell-based; in short: as §1
MCF7 = assay: In vitro inhibition of MCF-7 (human breast cancer) cell growth.; format: functional, cell-based; in short: as §1
[2] = In vitro inhibition of T24 (human bladder cancer) cell growth.; format: functional, cell-based; conditions: T-24; in short: as §1
SW1088 (human) = assay: In vitro inhibition of SW1088 (human astrocytoma) cell growth.
LoVo = assay: In vitro inhibition of LoVo (human colon cancer) cell growth.; format: functional, cell-based; in short: as §1
PC-3 = assay: In vitro inhibition of PC-3 (human prostate cancer) cell growth.; format: functional, cell-based; in short: as §1
T47D [3] = assay: Ctotoxic related antitumor activity against human cancer cell lines T-47 D; format: functional, cell-based; in short: as §1

SMILES | IC50 (U373 MG) [nM] | IC50 (U-87 MG) [nM] | IC50 (A549) [nM] | IC50 (J82) [nM] | IC50 (A-427) [nM] | IC50 (HCT-15) [nM] | IC50 (T47D [1]) [nM] | IC50 (MCF7) [nM] | IC50 [2] [nM] | IC50 (SW1088 (human)) [nM] | IC50 (LoVo) [nM] | IC50 (PC-3) [nM] | IC50 (T47D [3]) [nM]
O=C1c2nccc(Cl)c2C(=O)c2c(-c3ccccc3NC(=O)C(F)(F)F)ccnc21 | 90 | 50 | 70 | 3300 | 600 | 10 | 2100 | 60 | 200 | 3800 | 60 | 900 | 
O=C1c2nc(O)ccc2C(=O)c2c(-c3ccccc3NC(=O)C(F)(F)F)ccnc21 | 40 | 40 | 50 | 2100 | 40 | 60 | 200 | 30 | 50 | 60 | 40 | 900 | 
CCOC(=O)c1cnc2c(c1)-c1nc3ccccc3c3ccnc(c13)C2=O | 700 | 70 | 80 | 5200 | 800 | 200 | 2900 | 700 | 900 | 2800 | 700 | 5700 | 
O=C1c2ncccc2C(=O)c2c(-c3ccccc3NC(=O)C(F)(F)F)ccnc21 | 5 | 0.9 | 6 | 60 | 30 | 8 | 50 | 6 | 200 | 60 | 7 | 60 | 
O=C1c2nccc(Cl)c2C(=O)c2c(-c3ccccc3[N+](=O)[O-])ccnc21 | 4800 | 2000 | 900 | 500 | 3500 | 2800 | 800 | 1800 | 5500 | 5400 | 3900 | 5000 | 
O=C1c2nccc(O)c2C(=O)c2c(-c3ccccc3[N+](=O)[O-])ccnc21 | 4000 | 800 | 2300 | 5300 | 1200 | 3500 | 4500 | 3900 | 2300 | 2900 | 2900 | 7300 | 
Nc1ccnc2c1C(=O)c1c(-c3ccccc3[N+](=O)[O-])ccnc1C2=O | 3100 | 2700 | 600 | 3000 | 5500 | 500 | 5500 | 3100 | 3600 | 4800 | 5700 | 5100 | 
O=C1c2nccc(Br)c2-c2nc3ccccc3c3ccnc1c23 | 900 | 700 | 3300 | 9000 | 700 | 3600 | 4400 | 1100 | 700 | 3000 | 800 | 4900 | 
CN(C)c1ccnc2c1-c1nc3ccccc3c3ccnc(c13)C2=O | 80 | 50 | 60 | 1300 | 60 | 70 | 500 | 80 | 200 | 100 | 80 | 600 | 
COc1ccnc2c1C(=O)c1c(-c3ccccc3[N+](=O)[O-])ccnc1C2=O | 30 | 9 | 20 | 400 | 700 | 90 | 5100 | 50 | 20 | 3900 | 50 | 3100 | 
O=C1c2nccc(-c3ccccc3NC(=O)C(F)(F)F)c2C(=O)c2c([N+](=O)[O-])ccnc21 | 900 | 4700 | 900 | 3900 | 4500 | 600 | 4300 | 700 | 5400 | 6000 | 900 | 600 | 
Nc1ccnc2c1C(=O)c1c(-c3ccccc3NC(=O)C(F)(F)F)ccnc1C2=O | 900 | 300 | 600 | 2700 | 500 | 600 | 1200 | 800 | 700 | 800 | 700 | 600 | 
O=C1c2nccc(Cl)c2-c2nc3ccccc3c3ccnc1c23 | 100 | 20 | 7 | 90 | 900 | 100 | 2700 | 80 | 90 | 4300 | 50 | 500 | 
COc1ccnc2c1-c1nc3ccccc3c3ccnc(c13)C2=O | < 0.1 | < 0.1 | 0.3 | 0.9 | 5 | 2 | 30 | < 0.1 | 6 | 60 | 0.3 | 60 | 
O=C1c2ncccc2-c2nc3ccccc3c3ccnc1c23 | 0.7 | < 0.1 | 20 | 7 | 0.8 | 5 | 10 | 0.9 | < 0.1 | 60 | 20 | 40 | 
Nc1ccnc2c1-c1nc3ccccc3c3ccnc(c13)C2=O | 100 | 70 | 80 | 700 | 60 | 300 | 600 | 90 | 70 | 80 | 90 | 500 | 
COc1ccnc2c1C(=O)c1c(-c3ccccc3NC(=O)C(F)(F)F)ccnc1C2=O | < 0.1 | < 0.1 | < 0.1 | 0.9 | 50 | 2 | 30 | 0.3 | 7 | 50 | 0.1 | 50 | 
O=C1c2nccc([N+](=O)[O-])c2-c2nc3ccccc3c3ccnc1c23 | 90 | 70 | 800 | 500 | 2400 | 600 | 600 | 70 | 700 | 5500 | 90 | 4200 | 
CC(=O)Nc1ccnc2c1C(=O)c1c(-c3ccccc3NC(=O)C(F)(F)F)ccnc1C2=O | 90 | 60 | 70 | 3500 | 60 | 90 | 300 | 90 | 400 | 90 | 70 | 2700 | 
CN(C)c1ccnc2c1C(=O)c1c(-c3ccccc3NC(=O)C(F)(F)F)ccnc1C2=O | 300 | 60 | 60 | 2000 | 70 | 200 | 700 | 100 | 300 | 400 | 100 | 600 | 
CCOC(=O)c1cnc2c(c1)C(=O)c1c(-c3ccccc3NC(=O)C(F)(F)F)ccnc1C2=O | 400 | 80 | 90 | 5200 | 600 | 100 |  | 500 | 600 | 800 | 800 | 1300 | 2600
O=C1c2nccc(O)c2-c2nc3ccccc3c3ccnc1c23 [MERIDINE] | 100 | 100 | 80 | 8200 | 200 | 200 | 70 | 90 | 50 | 2000 | 70 | 500 | 
